Activity calls are given as the source filed them. The calls are words filed in the database; no cut-off is given here.
Columns and labels:
Staphylococcus aureus = assay: Growth inhibition of Staphylococcus aureus ATCC 25923 after 24 by broth micro-dilution method; assay type: functional
Escherichia coli = assay: Growth inhibition of Escherichia coli ATCC 25922 after 24 by broth micro-dilution method; assay type: functional
Pseudomonas aeruginosa = assay: Growth inhibition of Pseudomonas aeruginosa ATCC 27853 after 24 by broth micro-dilution method; assay type: functional
Candida albicans = assay: Growth inhibition of Candida albicans ATCC 90028 after 48 by broth micro-dilution method; assay type: functional
[1] = Metal chelating activity of the compound assessed as fluorescence recovery of calcein-Fe3 complex formation up to 10 uM measured after overnight incubation by CAFe based fluorescence spectrophotometry
In short: (§1)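 Competition assay between the test chelator and a calcein–Fe(III) complex. Calcein is a fluorescent chelator with high Fe(III) affinity, and Fe(III) coordination quenches its fluorescence stoichiometrically. Relative Fe(III) affinity is inferred from the competing equilibrium, read as change in calcein fluorescence.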

[2] = Metal chelating activity of the compound assessed as fluorescence recovery of calcein-Fe3 complex formation up to 40 uM measured after overnight incubation by CAFe based fluorescence spectrophotometry; in short: as §1
KB 3-1 = assay: Cytotoxicity against human KB-3-1 cells assessed as reduction in cell viability up to 30 uM after 68 hrs by MTT assay; assay type: functional, cell-based
SW-620 = assay: Cytotoxicity against human SW620 cells assessed as reduction in cell viability up to 30 uM after 68 hrs by MTT assay; assay type: functional, cell-based
NCI-H460 = assay: Cytotoxicity against human NCI-H460 cells assessed as reduction in cell viability up to 30 uM after 68 hrs by MTT assay; assay type: functional, cell-based

## CC(=O)N[C@@H](CCCN(O)C(=O)/C=C(\C)CCO)C(=O)OCC/C(C)=C/C(=O)N(O)CCC[C@@H]1NC(=O)[C@H](CCCN(O)C(=O)/C=C(\C)CCO)NC1=O
Staphylococcus aureus
  IC50: > 30 µM
Escherichia coli
  IC50: > 30 µM
Pseudomonas aeruginosa
  IC50: > 30 µM
Candida albicans
  IC50: > 30 µM
[1]
  Activity: Active
[2]
  Activity: Active
KB 3-1
  Activity: inactive
SW-620
  Activity: inactive
NCI-H460
  Activity: inactive

## CC(=O)N[C@@H](CCCN(O)C(=O)/C=C(\C)CCO)C(=O)OCC/C(C)=C/C(=O)NCCC[C@@H]1NC(=O)[C@H](CCCNC(=O)/C=C(\C)CCO)NC1=O
Staphylococcus aureus
  IC50: > 30 µM
Escherichia coli
  IC50: > 30 µM
Pseudomonas aeruginosa
  IC50: > 30 µM
Candida albicans
  IC50: > 30 µM
KB 3-1
  Activity: inactive
SW-620
  Activity: inactive
NCI-H460
  Activity: inactive

## CC(=O)N[C@@H](CCCN(O)C(=O)/C=C(\C)CCO)C(=O)OCC/C(C)=C/C(=O)NCCC[C@@H]1NC(=O)[C@H](CCCN(O)C(=O)/C=C(\C)CCO)NC1=O
Staphylococcus aureus
  IC50: > 30 µM
Escherichia coli
  IC50: > 30 µM
Pseudomonas aeruginosa
  IC50: > 30 µM
Candida albicans
  IC50: > 30 µM
KB 3-1
  Activity: inactive
SW-620
  Activity: inactive
NCI-H460
  Activity: inactive

## C/C(=C\C(=O)NCCC[C@@H]1NC(=O)[C@H](CCCNC(=O)/C=C(\C)CCO)NC1=O)CCO
Staphylococcus aureus
  IC50: > 30 µM
Escherichia coli
  IC50: > 30 µM
Pseudomonas aeruginosa
  IC50: > 30 µM
Candida albicans
  IC50: > 30 µM
KB 3-1
  Activity: inactive
SW-620
  Activity: inactive
NCI-H460
  Activity: inactive

## CC(=O)N[C@@H](CCCN(O)C(=O)/C=C(\C)CCO)C(=O)OCC/C(C)=C/C(=O)N(O)CCC[C@@H]1NC(=O)[C@H](CCCNC(=O)/C=C(\C)CCO)NC1=O
Staphylococcus aureus
  IC50: > 30 µM
Escherichia coli
  IC50: > 30 µM
Pseudomonas aeruginosa
  IC50: > 30 µM
Candida albicans
  IC50: > 30 µM
KB 3-1
  Activity: inactive
SW-620
  Activity: inactive
NCI-H460
  Activity: inactive

## C/C(=C\C(=O)N(O)CCC[C@@H]1NC(=O)[C@H](CCCN(O)C(=O)/C=C(\C)CCO)NC1=O)CCO
Staphylococcus aureus
  IC50: > 30 µM
Escherichia coli
  IC50: > 30 µM
Pseudomonas aeruginosa
  IC50: > 30 µM
Candida albicans
  IC50: > 30 µM
[1]
  Activity: Active
[2]
  Activity: Active
KB 3-1
  Activity: inactive
SW-620
  Activity: inactive
NCI-H460
  Activity: inactive

## C/C(=C\C(=O)NCCC[C@@H]1NC(=O)[C@H](CCCN(O)C(=O)/C=C(\C)CCO)NC1=O)CCO
Staphylococcus aureus
  IC50: > 30 µM
Escherichia coli
  IC50: > 30 µM
Pseudomonas aeruginosa
  IC50: > 30 µM
Candida albicans
  IC50: > 30 µM
KB 3-1
  Activity: inactive
SW-620
  Activity: inactive
NCI-H460
  Activity: inactive

Reference: ChEMBL document CHEMBL4052587, “Talarazines A-E: Noncytotoxic Iron(III) Chelators from an Australian Mud Dauber Wasp-Associated Fungus, Talaromyces sp. (CMB-W045)” (J Nat Prod, 2017)
